Data as given in ChEMBL document CHEMBL3593164, “Rational Design and Synthesis of Thioridazine Analogues as Enhancers of the Antituberculosis Therapy” (J Med Chem, 2015).

Experiments:
[1] = test system: Mycobacterium tuberculosis; assay: Inhibition of multidrug resistance efflux pump in Mycobacterium tuberculosis H37Rv assessed as ethidium bromide MIC at 1 ug/ml after 7 days by two-dimensional broth microdilution checkerboard assay; details: 168 h
How it was run: (§1)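 M. tuberculosis H37Rv two-dimensional broth microdilution checkerboard. MICs of INH, RIF, AMK, OFX or EtBr were determined without and with graded sub-inhibitory compound concentrations, starting at ½ MIC. Where MIC was undeterminable, the highest concentration still permitting growth was taken as ½ MIC. FIC = MIC of antibacterial in combination / MIC alone. FIC ≤0.25 was scored as synergism and ≥2 as antagonism.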

[2] = test system: Mycobacterium tuberculosis; assay: Inhibition of multidrug resistance efflux pump in Mycobacterium tuberculosis H37Rv assessed as amikacin MIC at 2 ug/ml after 7 days by two-dimensional broth microdilution checkerboard assay; details: 168 h
[3] = test system: Mycobacterium tuberculosis; assay: Inhibition of multidrug resistance efflux pump in Mycobacterium tuberculosis H37Rv assessed as ofloxacin MIC at 1 ug/ml after 7 days by two-dimensional broth microdilution checkerboard assay; details: 168 h; how it was run: as §1
[4] = test system: Mycobacterium tuberculosis; assay: Inhibition of multidrug resistance efflux pump in Mycobacterium tuberculosis H37Rv assessed as reduction in isoniazid MIC at 64 ug/ml after 7 days by two-dimensional broth microdilution checkerboard assay; how it was run: as §1
[5] = test system: Mycobacterium tuberculosis; assay: Inhibition of multidrug resistance efflux pump in Mycobacterium tuberculosis H37Rv assessed as ethidium bromide MIC at 2 ug/ml after 7 days by two-dimensional broth microdilution checkerboard assay; details: 168 h
[6] = test system: Mycobacterium tuberculosis; assay: Inhibition of multidrug resistance efflux pump in Mycobacterium tuberculosis H37Rv assessed as isoniazid MIC at 1 ug/ml after 7 days by two-dimensional broth microdilution checkerboard assay; details: 168 h; how it was run: as §1
[7] = test system: Mycobacterium tuberculosis; assay: Inhibition of multidrug resistance efflux pump in Mycobacterium tuberculosis H37Rv assessed as ofloxacin MIC at 2 ug/ml after 7 days by two-dimensional broth microdilution checkerboard assay; details: 168 h
[8] = test system: Mycobacterium tuberculosis; assay: Inhibition of multidrug resistance efflux pump in Mycobacterium tuberculosis H37Rv assessed as reduction in isoniazid MIC at 128 ug/ml after 7 days by two-dimensional broth microdilution checkerboard assay
[9] = test system: Mycobacterium tuberculosis; assay: Inhibition of multidrug resistance efflux pump in Mycobacterium tuberculosis H37Rv assessed as reduction in ofloxacin MIC at 128 ug/ml after 7 days by two-dimensional broth microdilution checkerboard assay
[10] = test system: Mycobacterium tuberculosis; assay: Inhibition of multidrug resistance efflux pump in Mycobacterium tuberculosis H37Rv assessed as reduction in ethidium bromide MIC at 128 ug/ml after 7 days by two-dimensional broth microdilution checkerboard assay
[11] = test system: Mycobacterium tuberculosis; assay: Inhibition of multidrug resistance efflux pump in Mycobacterium tuberculosis H37Rv assessed as amikacin MIC at 0.47 ug/ml after 7 days by two-dimensional broth microdilution checkerboard assay; details: 168 h
How it was run: (§2)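 M. tuberculosis H37Rv ATCC27294. MICs of INH, RIF, AMK, OFX and EtBr were determined alone and with sub-inhibitory concentrations of test compound by two-dimensional broth microdilution checkerboard. Where a compound's MIC was not determinable, the highest concentration still allowing growth was taken as ½ MIC. FIC = MIC in combination / MIC alone. FIC ≤0.25 was scored as synergism and ≥2 as antagonism.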

[12] = test system: Mycobacterium tuberculosis; assay: Inhibition of multidrug resistance efflux pump in Mycobacterium tuberculosis H37Rv assessed as isoniazid MIC at 0.94 ug/ml after 7 days by two-dimensional broth microdilution checkerboard assay; details: 168 h; how it was run: as §2
[13] = test system: Mycobacterium tuberculosis; assay: Inhibition of multidrug resistance efflux pump in Mycobacterium tuberculosis H37Rv assessed as ofloxacin MIC at 0.12 ug/ml after 7 days by two-dimensional broth microdilution checkerboard assay; details: 168 h; how it was run: as §2
[14] = test system: Mycobacterium tuberculosis; assay: Inhibition of multidrug resistance efflux pump in Mycobacterium tuberculosis H37Rv assessed as ethidium bromide MIC at 1.88 ug/ml after 7 days by two-dimensional broth microdilution checkerboard assay; details: 168 h; how it was run: as §2
[15] = test system: Mycobacterium tuberculosis; assay: Inhibition of multidrug resistance efflux pump in Mycobacterium tuberculosis H37Rv assessed as rifampin MIC at 0.12 ug/ml after 7 days by two-dimensional broth microdilution checkerboard assay; details: 168 h; how it was run: as §2
[16] = test system: Mycobacterium tuberculosis; assay: Inhibition of multidrug resistance efflux pump in Mycobacterium tuberculosis H37Rv assessed as reduction in ethidium bromide MIC at 3.75 ug/ml after 7 days by two-dimensional broth microdilution checkerboard assay; how it was run: as §1
[17] = test system: Mycobacterium tuberculosis; assay: Inhibition of multidrug resistance efflux pump in Mycobacterium tuberculosis H37Rv assessed as isoniazid MIC at 0.47 ug/ml after 7 days by two-dimensional broth microdilution checkerboard assay; details: 168 h; how it was run: as §2
[18] = test system: Mycobacterium tuberculosis; assay: Inhibition of multidrug resistance efflux pump in Mycobacterium tuberculosis H37Rv assessed as amikacin MIC at 3.75 ug/ml after 7 days by two-dimensional broth microdilution checkerboard assay; details: 168 h; how it was run: as §2
[19] = test system: Mycobacterium tuberculosis; assay: Inhibition of multidrug resistance efflux pump in Mycobacterium tuberculosis H37Rv assessed as rifampin MIC at 7.5 ug/ml after 7 days by two-dimensional broth microdilution checkerboard assay; details: 168 h; how it was run: as §1
[20] = test system: Mycobacterium tuberculosis; assay: Inhibition of multidrug resistance efflux pump in Mycobacterium tuberculosis H37Rv assessed as ethidium bromide MIC at 0.94 ug/ml after 7 days by two-dimensional broth microdilution checkerboard assay; details: 168 h; how it was run: as §2
[21] = test system: Mycobacterium tuberculosis; assay: Inhibition of multidrug resistance efflux pump in Mycobacterium tuberculosis H37Rv assessed as ofloxacin MIC at 0.94 ug/ml after 7 days by two-dimensional broth microdilution checkerboard assay; details: 168 h; how it was run: as §2
[22] = test system: Mycobacterium tuberculosis; assay: Inhibition of multidrug resistance efflux pump in Mycobacterium tuberculosis H37Rv assessed as amikacin MIC at 1.88 ug/ml after 7 days by two-dimensional broth microdilution checkerboard assay; details: 168 h; how it was run: as §2
[23] = test system: Mycobacterium tuberculosis; assay: Inhibition of multidrug resistance efflux pump in Mycobacterium tuberculosis H37Rv assessed as reduction in ofloxacin MIC at 7.5 ug/ml after 7 days by two-dimensional broth microdilution checkerboard assay; how it was run: as §1
[24] = test system: Mycobacterium tuberculosis; assay: Inhibition of multidrug resistance efflux pump in Mycobacterium tuberculosis H37Rv assessed as ofloxacin MIC at 0.23 ug/ml after 7 days by two-dimensional broth microdilution checkerboard assay; details: 168 h; how it was run: as §2
[25] = test system: Mycobacterium tuberculosis; assay: Inhibition of multidrug resistance efflux pump in Mycobacterium tuberculosis H37Rv assessed as isoniazid MIC at 7.5 ug/ml after 7 days by two-dimensional broth microdilution checkerboard assay; details: 168 h; how it was run: as §1
[26] = test system: Mycobacterium tuberculosis; assay: Inhibition of multidrug resistance efflux pump in Mycobacterium tuberculosis H37Rv assessed as ofloxacin MIC at 3.75 ug/ml after 7 days by two-dimensional broth microdilution checkerboard assay; details: 168 h; how it was run: as §2
[27] = test system: Mycobacterium tuberculosis; assay: Inhibition of multidrug resistance efflux pump in Mycobacterium tuberculosis H37Rv assessed as ethidium bromide MIC at 0.12 ug/ml after 7 days by two-dimensional broth microdilution checkerboard assay; details: 168 h; how it was run: as §2
[28] = test system: Mycobacterium tuberculosis; assay: Inhibition of multidrug resistance efflux pump in Mycobacterium tuberculosis H37Rv assessed as ofloxacin MIC at 7.5 ug/ml after 7 days by two-dimensional broth microdilution checkerboard assay; details: 168 h; how it was run: as §1
[29] = test system: Mycobacterium tuberculosis; assay: Inhibition of multidrug resistance efflux pump in Mycobacterium tuberculosis H37Rv assessed as ethidium bromide MIC at 0.47 ug/ml after 7 days by two-dimensional broth microdilution checkerboard assay; details: 168 h; how it was run: as §2
[30] = test system: Mycobacterium tuberculosis; assay: Inhibition of multidrug resistance efflux pump in Mycobacterium tuberculosis H37Rv assessed as isoniazid MIC at 3.75 ug/ml after 7 days by two-dimensional broth microdilution checkerboard assay; details: 168 h; how it was run: as §1
[31] = test system: Mycobacterium tuberculosis; assay: Inhibition of multidrug resistance efflux pump in Mycobacterium tuberculosis H37Rv assessed as ethidium bromide MIC at 7.5 ug/ml after 7 days by two-dimensional broth microdilution checkerboard assay; details: 168 h; how it was run: as §1

Question: With `CN1CCCCC1CCn1c2ccccc2c2ccccc21` (racemic) as the compound, how does the MIC [1] read?
Answer: 12.5 µg/mL

Question: What about the MIC [2] of the same compound?
Answer: 1 µg/mL

Question: What about the MIC [3] of the same compound?
Answer: 1 µg/mL

Question: What about the “fold change (FC)” value [4] of the same compound?
Answer: >128

Question: What about the MIC [5] of the same compound?
Answer: 12.5 µg/mL

Question: And the MIC [6]?
Answer: 0.1 µg/mL

Question: What about the MIC [7] of the same compound?
Answer: 1 µg/mL

Question: What does the source list for `CN1CCCCC1CCn1ccc2ccc(Br)cc21` (racemic)?
Answer: fold change (FC) [8]: >164; fold change (FC) [9]: >128; fold change (FC) [10]: >164

Question: How did the MIC [11] turn out when `CSc1ccc2c(c1)N(CCC1CCCCN1C)c1ccccc1S2` (stereo unspecified) [THIORIDAZINE] was run?
Answer: 1 µg/mL

Question: And the MIC [12]?
Answer: 0.1 µg/mL

Question: What about the MIC [13] of the same compound?
Answer: 1 µg/mL

Question: And the MIC [14]?
Answer: 6.25 µg/mL

Question: What about the MIC [15] of the same compound?
Answer: 1 µg/mL

Question: What about the “fold change (FC)” value [16] of the same compound?
Answer: 4

Question: And the MIC [17]?
Answer: 0.1 µg/mL

Question: What about the MIC [18] of the same compound?
Answer: 1 µg/mL

Question: What about the MIC [19] of the same compound?
Answer: < 0.0156 µg/mL

Question: What about the MIC [20] of the same compound?
Answer: 6.25 µg/mL

Question: And the MIC [21]?
Answer: 1 µg/mL

Question: What about the MIC [22] of the same compound?
Answer: 1 µg/mL

Question: And the “fold change (FC)” value [23]?
Answer: >128

Question: What about the MIC [24] of the same compound?
Answer: 1 µg/mL

Question: What about the MIC [25] of the same compound?
Answer: < 0.00078 µg/mL

Question: What about the MIC [26] of the same compound?
Answer: 1 µg/mL

Question: And the MIC [27]?
Answer: 6.25 µg/mL

Question: What about the MIC [28] of the same compound?
Answer: < 0.0156 µg/mL

Question: What about the MIC [29] of the same compound?
Answer: 6.25 µg/mL

Question: What about the MIC [30] of the same compound?
Answer: 0.05 µg/mL

Question: What about the MIC [31] of the same compound?
Answer: < 0.195 µg/mL
